According to ChEMBL document CHEMBL1177721, “Cytotoxicity of artesunic acid homo- and heterodimer molecules toward sensitive and multidrug-resistant CCRF-CEM leukemia cells” (J Med Chem, 2010):
Active and inactive are the calls of the source. The rule behind the calls is not given here.

How the values were obtained:
Assay type in all cases: functional, cell-based
[1] = tested on: ADR5000 cell line; assay: Induction of apoptosis in human CEM/ADR5000 cells at 2 ug/mL after 48 hrs using propidium iodide staining by flow cytometry
[2] = tested on: ADR5000 cell line; assay: Increase in ROS generation in human CEM/ADR5000 cells at 0 001 ug/ml after 24 hrs using 2',7'-dichlorodihydrofluoresceine diacetate staining by flow cytometry
Summary of the method: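 Intracellular ROS measured by H2DCFDA staining and flow cytometry. Cells at 5 × 10^5 cells/mL exposed to a range of concentrations, sampled at 6, 24, 48 and 72 h. Fluorescence histograms overlaid on untreated controls. Levels normalised to the median of three nontreated controls.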

[3] = tested on: ADR5000 cell line; assay: Cytotoxicity against human CEM/ADR5000 by XTT assay
Summary of the method: (§1)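 XTT (tetrazolium cleavage by cellular dehydrogenases to formazan) read on plate reader. Cells kept in RPMI-1640 with 10% heat-inactivated FCS, 1% penicillin/streptomycin, 37 °C, 5% CO2. CEM/ADR5000 pulsed with 5000 ng/mL doxorubicin for 3 days every other week to keep P-glycoprotein overexpression. IC50 from dose-response curves, mean ± SD of two to three independent experiments, three parallel measurements each.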

[4] = tested on: CCRF-CEM; assay: Cytotoxicity against human CCRF-CEM by XTT assay; summary of the method: as §1
[5] = tested on: ADR5000 cell line; assay: Cell cycle arrest in human CEM/ADR5000 cells assessed as accumulation at G0/G1 phase 1 ug/ml after 48 hrs using propidium iodide staining by flow cytometry
[6] = tested on: ADR5000 cell line; assay: Increase in ROS generation in human CEM/ADR5000 cells at 0 01 ug/ml after 72 hrs using 2',7'-dichlorodihydrofluoresceine diacetate staining by flow cytometry
[7] = tested on: ADR5000 cell line; assay: Cell cycle arrest in human CEM/ADR5000 cells assessed as accumulation at G0/G1 phase 10 ug/ml after 48 hrs using propidium iodide staining by flow cytometry
Summary of the method: (§2)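 Nicoletti assay: cells were stained with propidium iodide and read by flow cytometry, counting 10 000 cells per sample. Cells were grown in RPMI-1640 with 10% heat-inactivated FCS and 1% penicillin/streptomycin at 37 °C under 5% CO2. To keep P-glycoprotein overexpressed, CEM/ADR5000 cells were given 5000 ng/mL doxorubicin for 3 days every other week.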

[8] = tested on: ADR5000 cell line; assay: Cell cycle arrest in human CEM/ADR5000 cells assessed as accumulation at G2/M phase 0.01 ug/ml after 48 hrs using propidium iodide staining by flow cytometry; summary of the method: as §2
[9] = tested on: ADR5000 cell line; assay: Induction of apoptosis in human CEM/ADR5000 cells at 1 ug/mL after 24 hrs using propidium iodide staining by flow cytometry; summary of the method: as §2
[10] = tested on: ADR5000 cell line; assay: Increase in ROS generation in human CEM/ADR5000 cells at 1 ug/ml after 6 hrs 2',7'-dichlorodihydrofluoresceine diacetate staining by flow cytometry

Structure (SMILES) | IC50 [3] [µM] | IC50 [4] [µM] | further results
C[C@H]1[C@H](OC(=O)CCC(=O)NCCCNC(=O)CCC(=O)O[C@@H]2O[C@@H]3O[C@@]4(C)CC[C@H]5[C@H](C)CC[C@@H]([C@H]2C)[C@@]35OO4)O[C@@H]2O[C@@]3(C)CC[C@H]4[C@H](C)CC[C@@H]1[C@@]24OO3 | 0.2 | 1.2 | Activity [1]: Active; Activity [2]: Active; Activity [5]: Active
C=C(C)[C@@H]1CC[C@]2(COC(C)=O)CC[C@]3(C)[C@H](CC[C@@H]4[C@@]5(C)CC[C@H](OC(=O)CCC(=O)O[C@@H]6O[C@@H]7O[C@@]8(C)CC[C@H]9[C@H](C)CC[C@@H]([C@H]6C)[C@@]79OO8)C(C)(C)[C@@H]5CC[C@]43C)[C@@H]12 | 20.8 | 31.9 | 
C=C(C)[C@@H]1CC[C@]2(COC(=O)CCC(=O)O[C@@H]3O[C@@H]4O[C@@]5(C)CC[C@H]6[C@H](C)CC[C@@H]([C@H]3C)[C@@]46OO5)CC[C@]3(C)[C@H](CC[C@@H]4[C@@]5(C)CC[C@H](O)C(C)(C)[C@@H]5CC[C@]43C)[C@@H]12 | 11.9 | 9.7 | 
C=C(C)[C@@H]1CC[C@]2(COC(=O)CCC(=O)O[C@@H]3O[C@@H]4O[C@@]5(C)CC[C@H]6[C@H](C)CC[C@@H]([C@H]3C)[C@@]46OO5)CC[C@]3(C)[C@H](CC[C@@H]4[C@@]5(C)CC[C@H](OC(=O)CCC(=O)O[C@@H]6O[C@@H]7O[C@@]8(C)CC[C@H]9[C@H](C)CC[C@@H]([C@H]6C)[C@@]79OO8)C(C)(C)[C@@H]5CC[C@]43C)[C@@H]12 | 42.1 | 42.9 | 
C[C@@H]1CC[C@H]2[C@@H](C)C(=O)O[C@@H]3O[C@@]4(C)CC[C@@H]1[C@]32OO4 [ARTEMISININ] | 26.9 | 36.9 | 
C[C@H]1[C@H](OC(=O)CCC(=O)O)O[C@@H]2O[C@@]3(C)CC[C@H]4[C@H](C)CC[C@@H]1[C@@]24OO3 [ARTESUNATE] | 1.2 | 1.8 | Activity [1]: Active; Activity [6]: Active; Activity [7]: Active; Activity [8]: Active
C=C(C)[C@@H]1CC[C@]2(CO)CC[C@]3(C)[C@H](CC[C@@H]4[C@@]5(C)CC[C@H](O)C(C)(C)[C@@H]5CC[C@]43C)[C@@H]12 [BETULIN] | 56.5 | 50.8 | 
COc1cccc2c1C(=O)c1c(O)c3c(c(O)c1C2=O)C[C@@](O)(C(=O)CO)C[C@@H]3O[C@H]1C[C@H](N)[C@H](O)[C@H](C)O1 [DOXORUBICIN] | > 5.2 | 0.0369 | Activity [9]: Active; Activity [10]: inactive
